Source: ChEMBL document CHEMBL5046236, “Synthesis and structure-activity relationship study of new biaryl amide derivatives and their inhibitory effects against hepatitis C virus” (Eur J Med Chem, 2022)

Legend:
Huh-7.5 = assay: (§1) Cytotoxicity against human Huh7.5 cells assessed as inhibition of cell growth measured after 96 hrs by MTT assay; format: toxicity, cell-based; details: huh-7.5, 96 h
Procedure, shortened: (§2)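 Huh7.5 cells in DMEM with 10% heat-inactivated FBS, seeded at 3.0 × 10⁴ cells/cm²; after 24 h, fresh medium with compound added (DMSO stocks, eight 1:5 serial dilutions).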

[1] = target: DNA dC->dU-editing enzyme APOBEC-3G (Homo sapiens) (UniProt Q9HC16); assay: Inhibition of Vif-mediated human A3G degradation in HEK-293T cells cotransfected with hA3G and Vif at 20 uM by western blot analysis relative to control; format: cell-based
Procedure, shortened: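 293T cells cotransfected with hA3G and Vif expression vectors, then treated with compounds at 20 μM; MG132 proteasome inhibitor as positive control, DMSO-treated cells as comparator for hA3G degradation.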

Hepatitis C virus = assay: Antiviral activity against Hepatitis C virus infected in human Huh7.5 cells assessed as inhibition of viral replication incubated for 72 hrs by qRT-PCR analysis; format: functional, organism-based, Hepacivirus hominis; details: Huh7.5, 72 h
[2] = Selectivity index, ratio of CC50 for cytotoxicity against human Huh7.5 cells to EC50 for antiviral activity against Hepatitis C virus infected in human Huh7.5 cells; format: toxicity, cell-based; details: read-out: Ratio CC50/EC50
[3] = as §1; format: toxicity, cell-based, Huh-7.5; details: Huh7.5 cells; procedure, shortened: as §2
[4] = Acute toxicity in ip dosed Kunming mouse assessed as lethal dose measured after 7 days; format: organism-based; details: in vivo, 168 h, time 7 day
Procedure, shortened: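 Single intraperitoneal dose at 50, 100, 150 or 200 mg/kg, n = 6 per group. Animals watched closely for 7 days. Median lethal dose (LD₅₀) estimated from deaths across the dose groups.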

[5] = Aqueous Solubility of compound at pH 7 measured after 10 mins by HPLC-UV analysis; format: physicochemical; details: buffer

DNA dC->dU-editing enzyme APOBEC-3G (Homo sapiens), sequence (Q9HC16 whole entry): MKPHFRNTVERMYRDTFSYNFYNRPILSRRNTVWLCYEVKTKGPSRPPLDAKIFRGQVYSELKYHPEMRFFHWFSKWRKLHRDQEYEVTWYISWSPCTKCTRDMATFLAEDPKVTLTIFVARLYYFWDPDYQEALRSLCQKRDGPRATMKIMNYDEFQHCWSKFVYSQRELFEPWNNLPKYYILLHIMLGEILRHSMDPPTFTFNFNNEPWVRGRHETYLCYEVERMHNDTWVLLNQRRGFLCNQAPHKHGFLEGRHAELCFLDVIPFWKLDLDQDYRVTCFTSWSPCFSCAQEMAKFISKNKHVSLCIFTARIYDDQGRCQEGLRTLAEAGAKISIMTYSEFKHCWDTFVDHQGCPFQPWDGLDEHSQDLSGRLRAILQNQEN

Compound | CC50 (Huh-7.5) [µM] | inhibition [1] [%] | EC50 (Hepatitis C virus) [µM] | selectivity ratio [2] | CC50 at 96 h [3] [µM] | LD50 [4] [mg/kg] | solubility at 10 min [5] [µg/mL]
CCCOc1ccc(C(=O)Nc2ccc(OC)cc2)cc1NC(=O)CC | 106 | 25 | 1.55 | 68 | – | – | –
COc1ccc(NC(=O)c2ccc(OCCCN3CCN(C)CC3)c(N)c2)cc1 | – | < 25 | – | – | – | – | –
CCC(=O)Nc1cc(C(=O)Nc2ccc(OC)cc2)ccc1OC | 109 | > 50 | 1.3 | 84 | – | – | –
COc1ccc(C(=O)Nc2ccc(N(C)C)cc2)cc1[N+](=O)[O-] | 88.2 | > 50 | 4.07 | 22 | – | – | –
CN1CCN(Cc2ccc(NC(=O)c3ccc(OCCCCl)c([N+](=O)[O-])c3)cn2)CC1 | – | – | 0.083 | 151 | 12.6 | – | –
COc1ccc(NC(=O)c2ccc(OCCCN3CCN(C)CC3)c([N+](=O)[O-])c2)cc1 | – | < 25 | – | – | – | – | –
CN1CCN(Cc2ccc(NC(=O)c3ccc(OCCCCl)c(C(F)(F)F)c3)cc2C(F)(F)F)CC1 | 13.4 | – | 0.13 | 99.6 | – | – | –
CCC(=O)Nc1cc(C(=O)Nc2ccc(OC)cc2)ccc1OCCCN1CCOCC1 | 49.2 | – | > 22.2 | – | – | – | –
CCC(=O)Nc1cc(C(=O)Nc2ccc(CN3CCN(C)CC3)c(C(F)(F)F)c2)ccc1OCCCCl | 7.87 | – | 0.22 | 36.3 | – | – | –
CN1CCN(Cc2ccc(NC(=O)c3ccc(OCCCCCCl)c([N+](=O)[O-])c3)cc2C(F)(F)F)CC1 | 2.14 | – | 0.06 | 36 | – | – | –
CN1CCN(Cc2ccc(NC(=O)c3ccc(OCCCCl)c(N)c3)cc2C(F)(F)F)CC1 | 12.9 | – | 1.18 | 10.9 | – | – | –
CCC(=O)Nc1cc(C(=O)Nc2ccc(OC)cc2)ccc1OCCCN1CCN(C)CC1 | 126 | > 50 | 13.5 | 9.4 | – | – | –
COc1ccc(NC(=O)c2ccc(OC(C)C)c([N+](=O)[O-])c2)cc1 | 23.4 | < 25 | 2.86 | 8 | – | – | –
CC1CCN(c2ccc(NC(=O)c3ccc(OCCCCl)c([N+](=O)[O-])c3)cn2)CC1 | 9.2 | – | 0.64 | 14.4 | – | – | –
CCC[C@H](NC(=O)[C@@H]1[C@H]2CCC[C@H]2CN1C(=O)[C@@H](NC(=O)[C@@H](NC(=O)c1cnccn1)C1CCCCC1)C(C)(C)C)C(=O)C(=O)NC1CC1 | 23.7 | – | – | – | – | – | –
O=C(Nc1ccc(CN2CCOCC2)c(C(F)(F)F)c1)c1ccc(OCCCCl)c([N+](=O)[O-])c1 | 6.1 | – | 0.315 | 19.3 | – | – | –
CC(C)Oc1ccc(C(=O)Nc2ccc(CN3CCN(C)CC3)c(C(F)(F)F)c2)cc1[N+](=O)[O-] | 3.5 | < 25 | 0.095 | 39 | – | – | –
CN(C)C1CN(Cc2ccc(NC(=O)c3ccc(OCCCCl)c([N+](=O)[O-])c3)cc2C(F)(F)F)C1 | 7.8 | – | 0.021 | 371 | – | – | –
CCC(=O)Nc1cc(C(=O)Nc2ccc(N(C)C)cc2)ccc1OC(C)C | 80.6 | – | 6.03 | 13 | – | – | –
COc1ccc(NC(=O)c2ccc3c(c2)NC(=O)CO3)cc1 | 77.3 | 25 | 7.46 | 10 | – | – | –
CN(C)C1CCN(Cc2ccc(NC(=O)c3ccc(OCCCCl)c([N+](=O)[O-])c3)cc2C(F)(F)F)CC1 | 5.5 | – | 0.38 | 14 | – | – | –
CN1CCN(Cc2ccc(NC(=O)c3ccc(OCCCCl)c(S(N)(=O)=O)c3)cc2C(F)(F)F)CC1 | 5.47 | – | 1.14 | 6.2 | – | – | –
COc1ccc(C(=O)Nc2cc(OC)c(OC)c(OC)c2)cc1NC(=O)C(C)Br (configuration not stated) | 15 | – | 2.1 | 7 | – | – | –
CCC(=O)Nc1cc(C(=O)Nc2ccc(CN3CCN(C)CC3)c(C(F)(F)F)c2)ccc1OC | 35.3 | > 50 | 1.48 | 24 | – | – | –
CCC(=O)Nc1cc(C(=O)Nc2ccc(CN3CCN(C)CC3)c(C(F)(F)F)c2)ccc1OC(C)C | 15.3 | – | 0.3 | 51 | – | – | –
CCC(=O)Nc1cc(C(=O)Nc2ccc(-c3cc4ccccc4[nH]3)cc2)ccc1OC | 65.6 | > 50 | 7.41 | 9 | – | – | –
CCC(=O)Nc1cc(C(=O)Nc2ccc(N(C)C)cc2)ccc1OC | 171 | < 25 | 2.56 | 66 | – | – | –
CN1CCN(Cc2ccc(NC(=O)c3ccc(OCCCCl)c([N+](=O)[O-])c3)cc2C#N)CC1 | 15.5 | – | 0.65 | 23 | – | – | –

Compound | CC50 (Huh-7.5) [µM] | inhibition [1] [%] | EC50 (Hepatitis C virus) [µM] | selectivity ratio [2] | CC50 at 96 h [3] [µM] | LD50 [4] [mg/kg] | solubility at 10 min [5] [µg/mL]
CC(C)Oc1ccc(C(=O)Nc2ccc(CN3CCN(C)CC3)c(C(F)(F)F)c2)cc1NC(=O)C(C)Br (configuration not stated) | 8.7 | – | 0.32 | 27 | – | – | –
CN1CCN(Cc2ccc(NC(=O)c3ccc(OCCCCl)c([N+](=O)[O-])c3)cc2C(F)(F)F)CC1 | 6.8 | – | 0.044 | 154 | – | < 100 | –
CN(C)C1CCN(Cc2ccc(NC(=O)c3ccc(OCCCCl)c([N+](=O)[O-])c3)cc2C(F)(F)F)C1 (configuration not stated) | 5.8 | – | 0.051 | 113 | – | – | –
CCC(=O)Nc1cc(C(=O)Nn2c(C)nnc2S)ccc1OC | > 200 | > 50 | 14.4 | > 14 | – | – | –
CCC(=O)Nc1cc(C(=O)Nc2ccc(OC)cc2)ccc1OC(C)C | 113 | < 25 | 1.1 | 103 | – | – | –
COc1ccc(NC(=O)c2ccc3c(c2)NCCO3)cc1 | 153 | < 25 | > 22.2 | – | – | – | –
CCC(=O)Nc1cc(C(=O)Nc2ccc(OC)cc2)ccc1OCCCCl | 158 | – | 7.41 | 21 | – | – | –
CCCOc1ccc(C(=O)Nc2ccc(OC)cc2)cc1[N+](=O)[O-] | – | < 25 | – | – | – | – | –
COc1ccc(NC(=O)c2ccc(OCCCCl)c([N+](=O)[O-])c2)cc1 | 39.7 | < 25 | 2.39 | 17 | – | – | –
CN1CCN(Cc2ccc(NC(=O)c3ccc(OCCCCl)c(Cl)c3)cc2C(F)(F)F)CC1 | 4.1 | – | 0.58 | 7 | – | – | –
CCC(=O)Nc1cc(C(=O)Nc2ccc(CN3CCN(C)CC3)cc2)ccc1OC | > 200 | 25 | > 22.2 | – | – | – | –
CC(C)Oc1ccc(C(=O)Nc2ccc(N(C)C)cc2)cc1N | 72.1 | – | 7.41 | 10 | – | – | –
CN(C)C1CN(Cc2ccc(NC(=O)c3ccc(OCCCl)c([N+](=O)[O-])c3)cc2C(F)(F)F)C1.Cl | – | – | – | – | – | – | 7800
O=C(Nc1ccc(CN2CC(C(=O)O)C2)c(C(F)(F)F)c1)c1ccc(OCCCCl)c([N+](=O)[O-])c1 | > 200 | – | 4.72 | > 42 | – | – | –
CN1CCN(Cc2ccc(NC(=O)c3ccc(OCCCCl)c(F)c3)cc2C(F)(F)F)CC1 | 8.8 | – | 0.49 | 18.9 | – | – | –
CCC(=O)Nc1cc(C(=O)Nc2ccc(N3CCN(C)CC3)cc2)ccc1OC | > 200 | – | > 22.2 | – | – | – | –
COc1ccc(NC(=O)c2ccc(OCCCN(C)C)c([N+](=O)[O-])c2)cc1 | 126 | < 25 | 8.96 | 14 | – | – | –
CCC(=O)Nc1cc(C(=O)Nc2ccc(OC)cc2)ccc1OCCCN(C)C | 154 | > 50 | > 22.2 | – | – | – | –
CC(C)Oc1ccc(C(=O)Nc2ccc(N(C)C)cc2)cc1NC(=O)C(C)Br (configuration not stated) | 7.9 | – | 4.34 | 2 | – | – | –
CC(C)Oc1ccc(C(=O)Nc2ccc(N(C)C)cc2)cc1[N+](=O)[O-] | 50 | – | 3.1 | 16 | – | – | –
CN1CCN(Cc2ccc(NC(=O)c3ccc(OCCCl)c([N+](=O)[O-])c3)cc2C(F)(F)F)CC1 | 9.04 | – | 0.044 | 204 | – | – | –
CC(C)Oc1ccc(C(=O)Nc2ccc(CN3CCN(C)CC3)c(C(F)(F)F)c2)cc1N | 21.6 | – | 1.32 | 16 | – | – | –
CN1CCN(Cc2ccc(NC(=O)c3ccc(OCCCCCl)c([N+](=O)[O-])c3)cc2C(F)(F)F)CC1 | 3.74 | – | 0.1 | 37 | – | – | –
CCOc1ccc(C(=O)Nc2ccc(OC)cc2)cc1NC(=O)CC | 73.2 | 25 | 1.47 | 48 | – | – | –
COc1ccc2c(O[C@@H]3C[C@H]4C(=O)N[C@]5(C(=O)NS(=O)(=O)C6CC6)CC5/C=C\CCCCN(C)C(=O)[C@@H]4C3)cc(-c3nc(C(C)C)cs3)nc2c1C (single isomer, unassigned) | 38 | – | 0.008 | 4760 | – | – | –
CC1CN(Cc2ccc(NC(=O)c3ccc(OCCCCl)c([N+](=O)[O-])c3)cc2C(F)(F)F)CC(C)O1 (configuration not stated) | 2.3 | – | 0.174 | 13.3 | – | – | –
COc1ccc(NC(=O)c2ccc(OCCCN(C)C)c(N)c2)cc1 | – | < 25 | – | – | – | – | –
